Data on one molecule can be found in publication PMC5456262 (Biochemistry, 2017).

Test [1] concerns the target LacY mutant 32C/245C (I32C/N245C) (Escherichia coli, UniProt P02920, I32C/N245C). Description: biochemical. Format: binding.
Test [2] has as its target LacY mutant 32C/245C (I32C/N245C) reconstituted into PL (Escherichia coli, UniProt P02920, I32C/N245C). Description: biochemical. The format is binding.
Test [3] has as its target LacY mutant 35C/245C (H35C/N245C) (Escherichia coli, UniProt P02920, H35C/N245C). Description: NPG binding to mutant 35C/245C solubilized in DDM, stopped-flow Trp151→NPG FRET.
In test [4] the target is I32C LacY (Escherichia coli, UniProt P02920, I32C). Put plainly: NPG binding to control single-Cys mutant I32C, stopped-flow. The settings on record: Figure S3.
Test [5] deals with H35C LacY (Escherichia coli, UniProt P02920, H35C). Description: NPG binding to control single-Cys mutant H35C, stopped-flow. The settings on record: Figure S3.
Test [6] deals with N245C LacY (Escherichia coli, UniProt P02920, N245C). Description: NPG binding to control single-Cys mutant N245C, stopped-flow. The settings on record: Figure S3.
The target of test [7] is LacY control mutants I32C, H35C, or N245C. Put plainly: Galactoside. The format is binding, Escherichia coli. The following applies: range over three control mutants, presence or absence of Cu^2+. The essentials:
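Purified LacY single-Cys mutants were pretreated with CuSO4 (oxidizing) or 10 mM TCEP (reducing) for 10 min at room temperature, with stopped-flow final TCEP at 2 mM. Buffer was 50 mM NaPi pH 7.5, with 0.02% DDM for detergent-solubilized protein. Protein was preincubated 5 min with NPG at varied concentrations, then mixed by stopped-flow with 15 mM TDG. Trp151→NPG FRET was read at ex 295/em 340 nm, and single-exponential fits gave koff.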

Test [8] addresses mutant 32C/245C LacY–Nb9065 complex in PL (Escherichia coli, UniProt P02920, I32C/N245C). Format: binding.
Test [9] concerns the target WT LacY in PL. The settings on record: cited from earlier work.
[10] abbreviates: DDM, Cu^2+, directly measured NPG binding rates.
Where [11] appears, read: Kd^app calculated = Kd(1 + kr/kf), DDM, cross-linked with Cu^2+.
The mark [12] stands for this setting: read-out: kon from two-step conformational selection fit.

A word on the koff: it is a measure of how fast the partners let go of each other.

Values joined by “and” are separate entries in the source; they are usually repeats but may differ in a detail not shown here. Identical values can stand only once.

Chain of LacY mutant 35C/245C (H35C/N245C) (P02920 whole entry H35C/N245C): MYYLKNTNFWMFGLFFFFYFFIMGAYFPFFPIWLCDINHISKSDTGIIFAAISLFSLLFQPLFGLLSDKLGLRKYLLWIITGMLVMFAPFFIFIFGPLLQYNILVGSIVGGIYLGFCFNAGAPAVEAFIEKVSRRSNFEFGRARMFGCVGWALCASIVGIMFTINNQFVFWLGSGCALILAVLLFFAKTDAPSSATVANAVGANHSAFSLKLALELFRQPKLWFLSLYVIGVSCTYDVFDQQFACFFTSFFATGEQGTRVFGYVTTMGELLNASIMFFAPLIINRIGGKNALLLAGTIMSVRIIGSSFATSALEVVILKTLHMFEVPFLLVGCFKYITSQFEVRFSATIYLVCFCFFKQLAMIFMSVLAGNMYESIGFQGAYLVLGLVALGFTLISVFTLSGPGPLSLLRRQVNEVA
Chain of LacY mutant 32C/245C (I32C/N245C) (P02920 whole entry I32C/N245C): as the sequence (P02920 whole entry H35C/N245C) above, with I32C, C35H counted along it
Chain of LacY mutant 32C/245C (I32C/N245C) reconstituted into PL (P02920 whole entry I32C/N245C): as the sequence (P02920 whole entry H35C/N245C) above, with I32C, C35H counted along it
Chain of mutant 32C/245C LacY–Nb9065 complex in PL (P02920 whole entry I32C/N245C, one chain of several): as the sequence (P02920 whole entry H35C/N245C) above, with I32C, C35H counted along it
Chain of N245C LacY (P02920 whole entry N245C): as the sequence (P02920 whole entry H35C/N245C) above, with C35H counted along it
Chain of I32C LacY (P02920 whole entry I32C): as the sequence (P02920 whole entry H35C/N245C) above, with I32C, C35H, C245N counted along it
Chain of H35C LacY (P02920 whole entry H35C): as the sequence (P02920 whole entry H35C/N245C) above, with C245N counted along it

Regarding `O=[N+]([O-])c1ccc(O[C@H]2O[C@H](CO)[C@H](O)[C@H](O)[C@H]2O)cc1` [NPG, 4-nitrophenyl α-D-galactopyranoside], the “kobs limit at high sugar concentrations” value in test [1] (setting [10]) and in test [3] (setting [10]) was 40 to 50 s⁻¹ in each case. Also, in test [1] (DDM, cross-linked in the presence of Cu^2+), the “koff (rate of NPG displacement by excess TDG)” value came to 9.1 ± 0.9 s⁻¹. For the same molecule, the Kd is 68 µM in test [1] (setting [11]); 7 ± 1 µM in test [2]; 91 µM in test [3] (setting [11]); 3 to 17 µM in test [7]; 6 ± 2 µM in [8]; 11 µM in test [9] (WT LacY in PL). Further, the kon stood at 640000 ± 120000 M⁻¹ s⁻¹ in test [1] (setting [12]), 700000 ± 160000 M⁻¹ s⁻¹ in test [3] (setting [12]) and 3.7e+06 ± 200000 M⁻¹ s⁻¹ in test [8] (read-out: kon from concentration dependence of binding rates measured directly). Also, in test [2] (PL, cross-linked in the presence of Cu^2+, 400 μM NPG), the “sugar binding (NPG displacement)” value is “no sugar binding”. Moreover, in test [2] (PL, reducing conditions (TCEP), no Nb9065), the “kobs (NPG binding rate measured directly, independent of NPG concentration)” value was 2.2 ± 0.4 s⁻¹ and 2 s⁻¹. Also, the koff was 24 ± 3 s⁻¹ in test [2] (read-out: koff (displacement rate)), 33 to 102 s⁻¹ in test [7] and 111 s⁻¹ in test [9] (WT LacY in PL). Also, the “kobs (sugar binding rate measured directly)” value in test [4] was determined as 20 s⁻¹; in [5] it was 33 s⁻¹; in test [6], 26 s⁻¹. Further, the “kon estimated from displacement experiments” value in test [9] (WT LacY reconstituted into PL) was 1e+07 M⁻¹ s⁻¹. Also, the “kobs (sugar binding rate, independent of sugar concentration)” value in test [9] (reconstituted WT LacY) was 21 s⁻¹.
